In ChEMBL document CHEMBL4261516, “Design, synthesis and pharmacological evaluation of new 2-oxo-quinoline derivatives containing α-aminophosphonates as potential antitumor agents” (Medchemcomm, 2017):

What was measured:
NCI-H460 = assay: Cytotoxicity against human NCI-H460 cells after 48 hrs by MTT assay; type: functional, cell-based; conditions: NCI-H460, 48 h
Summary of the method: (§1)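 HepG2, SK-OV-3, NCI-H460 and HL 7702 lines grown as monolayers in DMEM with 10% FBS plus penicillin/streptomycin at 37 °C, 5% CO2. Exponentially growing cells were seeded and exposed to the indicated concentrations for 48 h. MTT was then added for 4 h at 37 °C, formazan was dissolved in DMSO, and OD was read at 490 nm. Each concentration was run in triplicate wells, with three independent runs per line.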

L02 = assay: Cytotoxicity against human HL-7702 cells after 48 hrs by MTT assay; type: cell-based; conditions: L02, 48 h; summary of the method: as §1
HepG2 = assay: Cytotoxicity against human HepG2 cells after 48 hrs by MTT assay; type: functional, cell-based; conditions: HepG2, 48 h; summary of the method: as §1
SK-OV-3 = assay: Cytotoxicity against human SKOV3 cells after 48 hrs by MTT assay; type: functional, cell-based; conditions: SK-OV-3, 48 h; summary of the method: as §1

| SMILES | IC50 (NCI-H460) [µM] | IC50 (L02) [µM] | IC50 (HepG2) [µM] | IC50 (SK-OV-3) [µM] |
| --- | --- | --- | --- | --- |
| CCOP(=O)(OCC)C(Nc1ccc(C)cc1)c1cc2cc3c(cc2[nH]c1=O)OCO3 (configuration not stated) | > 100 | > 100 | 43.1 | 48.9 |
| CCOP(=O)(OCC)C(Nc1ccc(C(F)(F)F)cc1)c1cc2cc3c(cc2[nH]c1=O)OCO3 (configuration not stated) | > 100 | > 100 | 79 | 22.4 |
| CCCCNC(c1cc2cc(C)ccc2[nH]c1=O)P(=O)(OCC)OCC (configuration not stated) | > 100 | > 100 | 39.2 | 130 |
| O=c1[nH]cc(F)c(=O)[nH]1 [FLUOROURACIL] |  | 58.7 |  | 26.3 |
| CCOP(=O)(Cc1ccc(/N=C/c2cc3cc4c(cc3[nH]c2=O)OCO4)cc1)OCC | > 100 | > 100 | 28.9 | 47.9 |
| CCCCNC(c1cc2ccccc2[nH]c1=O)P(=O)(OCC)OCC (configuration not stated) | > 100 | > 100 | 61.4 | 38.3 |
| CCOP(=O)(OCC)C(Nc1ccc(F)cc1)c1cc2cc3c(cc2[nH]c1=O)OCO3 (configuration not stated) | 59.6 | > 100 | 38 | 26.2 |
| CCOP(=O)(OCC)C(Nc1ccc(C)cc1)c1cc2cc(C)ccc2[nH]c1=O (configuration not stated) | > 100 | > 100 | 37.6 | 37.2 |
| CCOP(=O)(OCC)C(Nc1ccc(C(F)(F)F)cc1)c1cc2cc(OC)ccc2[nH]c1=O (configuration not stated) | > 100 | > 100 | 40.1 | 102 |
| CCOP(=O)(OCC)C(Nc1cccc(C)c1)c1cc2cc(C)ccc2[nH]c1=O (configuration not stated) | > 100 | > 100 | 46 | 342 |
| COc1ccc2[nH]c(=O)c(C=O)cc2c1 | > 200 | > 100 | > 200 | > 200 |
| CCCCNC(c1cc2cc3c(cc2[nH]c1=O)OCO3)P(=O)(OCC)OCC (configuration not stated) | 47.9 | > 100 | 46.3 | 37.2 |
| CCOP(=O)(OCC)C(Nc1ccc(F)cc1)c1cc2cc(C)ccc2[nH]c1=O (configuration not stated) | > 100 | > 100 | 46.2 | 30.3 |
| CCOP(=O)(OCC)C(Nc1ccc([N+](=O)[O-])cc1)c1cc2ccccc2[nH]c1=O (configuration not stated) | > 100 | > 100 | 75.2 | 30 |
| CCOP(=O)(OCC)C(Nc1cccc(C)c1)c1cc2ccccc2[nH]c1=O (configuration not stated) | > 100 | > 100 | 65.5 | 56 |
| CCOP(=O)(OCC)C(Nc1ccc([N+](=O)[O-])cc1)c1cc2cc3c(cc2[nH]c1=O)OCO3 (configuration not stated) | > 100 | > 100 | 44 | 28.2 |
| CCOP(=O)(OCC)C(Nc1cccc(C)c1)c1cc2cc3c(cc2[nH]c1=O)OCO3 (configuration not stated) | > 100 | > 100 | > 100 | > 100 |
| CCOP(=O)(OCC)C(Nc1ccccc1)c1cc2cc3c(cc2[nH]c1=O)OCO3 (configuration not stated) | > 100 | > 100 | 45.2 | 65 |

| SMILES | IC50 (NCI-H460) [µM] | IC50 (L02) [µM] | IC50 (HepG2) [µM] | IC50 (SK-OV-3) [µM] |
| --- | --- | --- | --- | --- |
| CCOP(=O)(OCC)C(Nc1cccc(C)c1)c1cc2cc(OC)ccc2[nH]c1=O (configuration not stated) | > 100 | > 100 | 45.5 | 73 |
| CCOP(=O)(OCC)C(Nc1ccc(C)cc1)c1cc2ccccc2[nH]c1=O (configuration not stated) | > 100 | > 100 | 67.3 | 66.8 |
| CCOP(=O)(OCC)C(Nc1ccc(F)cc1)c1cc2cc(OC)ccc2[nH]c1=O (configuration not stated) | > 100 | > 100 | 58.9 | 270 |
| CCOP(=O)(OCC)C(Nc1ccc(C(F)(F)F)cc1)c1cc2ccccc2[nH]c1=O (configuration not stated) | > 100 | > 100 | 39.1 | 25.8 |
| O=Cc1cc2ccccc2[nH]c1=O | > 200 | > 100 | > 200 | > 200 |
| CCOP(=O)(OCC)C(Nc1ccc([N+](=O)[O-])cc1)c1cc2cc(OC)ccc2[nH]c1=O (configuration not stated) | 44.6 | > 100 | 20.8 | 25.1 |
| CCCCNC(c1cc2cc(OC)ccc2[nH]c1=O)P(=O)(OCC)OCC (configuration not stated) | > 100 | > 100 | 43.2 | 58.2 |
| CCOP(=O)(Cc1ccc(/N=C/c2cc3cc(OC)ccc3[nH]c2=O)cc1)OCC | > 100 | > 100 | 17.3 | 53 |
| CCOP(=O)(OCC)C(Nc1ccc(F)cc1)c1cc2ccccc2[nH]c1=O (configuration not stated) | > 100 | > 100 | 37.2 | 41 |
| CCOP(=O)(OCC)C(Nc1ccc(C)cc1)c1cc2cc(OC)ccc2[nH]c1=O (configuration not stated) | > 100 | > 100 | 57.6 | 60 |
| CCOP(=O)(OCC)C(Nc1ccc([N+](=O)[O-])cc1)c1cc2cc(C)ccc2[nH]c1=O (configuration not stated) | > 100 | > 100 | 35.6 | > 200 |
| O=Cc1cc2cc3c(cc2[nH]c1=O)OCO3 | > 200 | > 100 | > 200 | > 200 |
| CCOP(=O)(Cc1ccc(/N=C/c2cc3ccccc3[nH]c2=O)cc1)OCC | 57.9 | > 100 | 17.9 | 36 |
| CCOP(=O)(OCC)C(Nc1ccccc1)c1cc2cc(OC)ccc2[nH]c1=O (configuration not stated) | > 100 | > 100 | 60.8 | 54.7 |
| Cc1ccc2[nH]c(=O)c(C=O)cc2c1 | > 200 | > 100 | > 200 | > 200 |
| CCOP(=O)(OCC)C(Nc1ccc(C(F)(F)F)cc1)c1cc2cc(C)ccc2[nH]c1=O (configuration not stated) | > 100 | > 100 | 68.1 | 191 |
| CCOP(=O)(OCC)C(Nc1ccccc1)c1cc2cc(C)ccc2[nH]c1=O (configuration not stated) | > 100 | > 100 | 39.6 | 69.4 |
| CCOP(=O)(OCC)C(Nc1ccccc1)c1cc2ccccc2[nH]c1=O (configuration not stated) | > 100 | > 100 | 46.3 | 54.1 |
